TAG inh = inhibitors of triacylglycerol accumulation. inhibition, % at 12.5 µM. H9c2 cells, Nile Red lipid (TAG) fluorescence; cells loaded with 200 µM oleic acid. AID 651582. 230,000 compounds, 0.66% hits;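 active means pattern-corrected inhibition of lipid staining of at least 50% with the nuclear-stain viability signal not falling by more than 50%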;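 further: 0% = DMSO wells and 100% = triacsin C control wells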
Lipid droplet = modulators of hepatic lipid droplet formation; 240,000 compounds, 0.4% hits; AML12 mouse hepatocytes, oleate lipid droplets, BODIPY imaging; inhibition, % at 6.5 µM; AID 1656;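 active means lipid droplet intensity inhibited by at least 50%, with more than 500 cells counted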
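Material: mouse AML12 hepatocyte cell line, fixed after treatment; Timing: compound with oleate, overnight; Technique: high-content imaging of BODIPY-stained droplets and DAPI nuclei; Probe or stimulus: oleate, 100 µM final; Dosing: compound at 6.5 µM only.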
hiPSC survival = enhancers of human iPSC single-cell survival. hiPSC single-cell survival, ATPlite luminescence; 100% = ROCK inhibitor wells, 0% = DMSO. survival enhancement, % at 20 µM. 360,000 compounds, 0.044% hits. AID 602274; in the data active means survival enhancement above about 18%;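 further: cells exposed to compounds for 16 hours before the ATP read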
697 NFkB inh = lowers PMA/ionomycin-induced NF-kB signal in 697 B cells; 697 B-cell NF-kB luciferase reporter, 16 h; inhibition, % at 4 µM; 330,000 compounds, 0.33% hits; AID 435022; in the data active means inhibition above about 35%
Jurkat NFkB inh = inhibitors of the PMA/ionomycin-induced NF-kB reporter in Jurkat cells | PMA/ionomycin-induced NF-kB luciferase reporter, luminescence | inhibition, % at 4 µM | 330,000 compounds, 0.53% hits | AID 435003; in the data active means inhibition above about 50%
Gli-Sufu antag = blocks Gli-Sufu signaling in a luciferase reporter | inhibition, % at 5 µM | Sufu-KO-LIGHT fibroblasts, Gli luciferase reporter luminescence | 340,000 compounds, 0.74% hits | AID 588413;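 active means inhibition above about 55%, limit read from the data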;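 further: 0% = DMSO-treated cells and 100% = wells with medium but no cells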
Jurkat NFkB conf = inhibitors of the PMA/ionomycin-induced NF-kB reporter in Jurkat cells, retest. shares compounds with Jurkat NFkB inh. Jurkat NF-kB luciferase, 16 h. inhibition, % at 4 µM. 2,700 compounds, 27% hits;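 active means inhibition reaching about 45% at 4 µM in either replicate, limit read from the data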;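 further: plate controls were PMA/ionomycin stimulated DMSO wells for no effect and unstimulated DMSO wells for full effect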
Starred values were filed as active, the others as inactive; . = no result shown. Compounds with a hit are over-represented: about 1.8% of the library has one in this group of screens.

SMILES	TAG inh	Lipid droplet	hiPSC survival	697 NFkB inh	Jurkat NFkB inh	Gli-Sufu antag	Jurkat NFkB conf
C[C@H]1[C@H](OC(=O)CCC(=O)NCc2ccc(C(=O)O)cc2)O[C@@H]2O[C@@]3(C)CC[C@H]4[C@H](C)CC[C@@H]1C24OO3	.	.	-0.8	14.8	9.0	88.5*	.
O=[N+]([O-])c1ccc(N2CCOCC2)c2c1no[n+]2[O-]	121.4*	.	-6.2	.	.	.	.
CN1CCN(c2c(C#N)c(C(F)(F)F)nn2C)CC1	5.8	-4.2	3.6	2.8	-0.5	7.1	.
Cc1ccccc1-n1c(/C=C/c2ccccn2)nc2ccccc2c1=O	.	1.7	0.0	31.9	7.9	6.3	.
CC1(C)CN=C(Nc2ccc(F)c(F)c2)S1	-2.2	.	-1.3	-8.0	4.8	5.7	.
Ic1ccccc1CN[C@@H]1C2CCN(CC2)[C@@H]1C(c1ccccc1)c1ccccc1	73.9*	.	-5.4	-30.0	15.5	0.6	.
CC(=O)OCC12CC(OC(=O)CC(C)C)C(C)=CC1OC1C(O)C(OC(C)=O)C2(C)C12CO2 (stereo unspecified)	104.4	.	-1.4	.	.	89.5*	.
COc1ccc(CNCCc2c(C)[nH]c3ccc(OC(F)(F)F)cc23)c(OC)c1	.	-55.4	-0.3	-58.9	47.1	56.7*	.
CC(=O)O[C@@]12CO[C@@H]1C[C@H](OC1OCC(O)C(O)C1O)[C@@]1(C)C(=O)[C@H](O)C3=C(C)[C@@H](OC(=O)[C@H](O)[C@@H](NC(=O)c4ccccc4)c4ccccc4)C[C@@](O)([C@@H](OC(=O)c4ccccc4)C12)C3(C)C (stereo partly specified)	.	.	-0.7	-44.4	47.9	-10.2	.
CC[C@@H]1C=CC=CC[C@H](C)[C@@H](O)[C@@H](C)C(=O)[C@H](C)[C@@H](O)[C@H](C)C(=O)[C@H](C)[C@@H](O)[C@H](C)C=CC(=O)O[C@H]2[C@@H](C)[C@@H](CC1)O[C@@]1(CC[C@@H](C)[C@@H](C[C@H](C)O)O1)[C@@H]2C	.	.	.	17.3	53.0*	.	34.7
CCC(C)C(=O)N[C@@H](c1ccccc1)[C@@H](O)C(=O)O[C@H]1C[C@@]2(O)[C@@H](OC(=O)c3ccccc3)C3[C@](C)(C(=O)[C@H](OC(C)=O)C(=C1C)C2(C)C)[C@@H](O)C[C@H]1OC[C@@]31OC(C)=O (stereo partly specified)	.	.	0.0	-6.0	71.7*	-9.6	68.0*
Cc1ccc(-c2cc(-c3ccc(C)cc3)[n+](-c3ccccc3)c(-c3ccc(C)cc3)c2)cc1	21.2	.	-5.9	-45.0	96.8*	91.0*	85.9*
OC1/C(=C/c2ccccc2F)N2CCC1CC2 (stereo unspecified)	-18.2	-13.4	-2.6	-4.2	-4.9	2.9	.
Nc1ccc(CCN2CCN(c3cccc(C(F)(F)F)c3)CC2)cc1	34.0	.	-2.0	-11.1	60.4*	0.9	12.7
Fc1ccccc1CNC1CN2CCC1CC2 (stereo unspecified)	6.5	4.4	0.6	2.2	10.4	-13.7	.
CCCCCc1nc2ccccc2c(=O)n1-c1ccccc1[N+](=O)[O-]	.	10.5	0.3	1.8	7.7	2.1	.
CC1(C)COC(Nc2cccc(Cl)c2)=N1	10.0	2.7	-2.3	-14.6	-17.0	-2.1	.
COC(=O)C[C@]1(C(=O)OC)CN(C#N)N(c2ccc(Cl)cc2)C12c1ccccc1-c1ccccc12	144.8	10.7	-4.5	-26.3	97.3*	37.9	76.5*
COc1cccc(NP(=O)(Oc2ccccc2)Oc2ccccc2)c1	.	-50.1	-1.0	-50.8	62.3*	0.6	15.9
O=c1[nH]c2c(c(=O)n1C1CCCCC1)CCC2	.	23.8	1.3	13.6	-2.3	-2.0	.
O=C(Cn1nc(-c2ccc(Cl)cc2)ccc1=O)N1CCC2(CC1)OCCO2	0.5	20.5	0.2	-4.7	-5.8	-5.2	.
COc1cccc(NP(=O)(Oc2ccccc2Cl)Oc2ccccc2Cl)c1	.	-66.2	-0.6	-81.6	24.4	0.1	.
COc1ccc2c(c1)/C(=C/c1cnc[nH]1)C(=O)N2	47.6	-13.7	-3.1	-181.6	55.0*	-23.5	41.9
COc1cc2c(cc1O)[C@@H]1Cc3ccc(OC)c(O)c3CN1CC2	22.5	.	-0.6	7.7	58.1*	-2.6	27.4
COC(=O)[C@@H]1[C@@H](C(=O)OC)C2(c3ccccc3-c3ccccc32)N(c2ccc(Cl)cc2)N1C#N	91.8	1.1	-2.9	-59.2	38.6	-2.1	.
SMILES	TAG inh	Lipid droplet	hiPSC survival	697 NFkB inh	Jurkat NFkB inh	Gli-Sufu antag	Jurkat NFkB conf
C=C(C)[C@@]12OC3(c4ccccc4)O[C@@H]1C1[C@@H]4O[C@]4(CO)[C@@H](O)[C@]4(O)C(=O)C(C)=C[C@H]4[C@@]1(O3)[C@H](C)[C@H]2OC(=O)/C=C/C=C/c1ccccc1 (stereo partly specified)	.	.	41.6*	-49.0	81.4*	18.0	47.5
COC(=O)[C@]12OC[C@]34C([C@@H](O)[C@@H]1O)[C@]1(C)CC(=O)C(O)=C(C)[C@@H]1C[C@H]3OC(=O)[C@H](O)[C@@H]24 (stereo partly specified)	65.2*	-2.4	-2.2	-30.0	65.8*	33.3	86.3*
COc1ccc(C2=CC(c3ccc(OC)c(OC)c3)c3c(c4ccccc4oc3=O)O2)cc1OC (stereo unspecified)	.	22.1	-0.9	-27.5	32.1	7.4	.
Cc1ccccc1-n1c(O)c(C=NCCN2CCOCC2)c(=O)[nH]c1=O	2.2	-1.2	4.2	19.6	3.0	-3.9	.
Cc1ccc(-c2cc(-c3ccc(C)cc3)[n+](-c3ccc(C(=O)[O-])cc3)c(-c3ccc(C)cc3)c2)cc1	-15.4	.	2.1	-3.3	17.4	8.3	.
COC(=O)C1=C(C(=O)OC)C2OC1c1cc3ccccc3cc12	70.4*	.	-3.6	.	.	6.7	.
CC1CN1P(=O)(Oc1ccccc1)N1CC1C (stereo unspecified)	3.8	.	-1.9	.	.	-3.4	.
COc1cc2c(cc1O)C[C@H]1c3c(cc(O)c(OC)c3-2)CCN1C	9.5	.	-1.8	4.9	9.1	-2.9	.
